From the EternaBench riboswitch data

Test system: MS2 coat protein
Assay: apparent Kd, MS2 coat protein; higher = weaker binding; RNA-MaP array; FMN 200 µM where present
Method in brief: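 Binding was read on Illumina sequencing-chip clusters where stalled E. coli RNA polymerase had transcribed each design. A titration of SNAP-549-labelled MS2 coat protein began at 0.7 or 1.5 nM and doubled to 3 µM, once without ligand and once with constant ligand, in 100 mM Tris-HCl pH 7.5, 80 mM KCl, 4 mM MgCl2, BSA, DTT, yeast tRNA and Tween-20. The apparent Kd is the median of filtered per-cluster binding-curve fits, based on green signal normalised to red-channel RNA signal and control-cluster median Fmax.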

[1] = designed as: OFF switch for flavin mononucleotide, no ligand
[2] = ligand present: flavin mononucleotide, designed as: OFF switch for flavin mononucleotide
[3] = ligand present: flavin mononucleotide, designed as: ON switch for flavin mononucleotide
[4] = designed as: ON switch for flavin mononucleotide, no ligand

Sequence: AUUUUGUCAGGAUAUGAGUAGUAGGAUGAGAGUGCUACUACUUAGAAGGGACAUGAGGAUCACCCAUGUCUUCC
- apparent Kd [1]: 14.2 nM
- apparent Kd [2]: 16.7 nM

Sequence: CAAAAGCUAGGAUAUGCCAAUUGUUCCUUAAGUCAAAAUAAACAUGAGGAUCACCCAUGUAGAAGGAGCCCAAC
- apparent Kd [1]: 35.9 nM
- apparent Kd [2]: 19.8 nM

Sequence: CAAAUCUGAGGAUAUCGAUAUUUGUACAUGAGGAUCACCCAUGUCCUAUUUAUAAAAUCCCGAGAAGGCAGUGUAU
- apparent Kd [1]: 14.6 nM
- apparent Kd [2]: 22.9 nM

Sequence: CAAAUUUGGUAAGGAUAUCCCACAUUAUUCUGACCCGUGCAAGCUACAUGAGGAUCACCCAUGUGGGAGAAGGUGCGUUAAAGA
- apparent Kd [1]: 63 nM
- apparent Kd [2]: 79 nM

Sequence: CAAUUCCGAGGAUAUACAUGAGGAUCACCCAUGUCGGGCCUCAGCGUUUAGCGCCUCAGUAGAAGGCGGGUUUC
- apparent Kd [1]: 28.3 nM
- apparent Kd [2]: 34.8 nM

Sequence: CAAUUUUGGAGUUCGUAUCGAUACAUGAGGAUCACCCAUGUAAAGGAUAUGAUCUAGUUUUUAGAUCAGAAGGUUACAUAGGCG
- apparent Kd [1]: 54.9 nM
- apparent Kd [2]: 25.8 nM

Sequence: CACAAAUGGCAGAAGGGACGGACGAUAGUGUAGUCAGGAUAUGCAAAUAGGUAUGGACAUGAGGAUCACCCAUGUCCGUCCUUU
- apparent Kd [3]: 5.27 nM

Sequence: CACAGGGCAGGAUAUACGAACAUGUCGCCAGAUGUCAUGGUACAUGAGGAUCACCCAUGUAGAAGGGCGUUGAU
- apparent Kd [1]: 50.5 nM
- apparent Kd [2]: 52.8 nM

Sequence: CACAUUUUAACAGGAUAUGUAUGGUUGCUUAUUAUUGCAUAUUCAAUUAUUACAGAAGGGUUAUACAUGAGGAUCACCCAUGUG
- apparent Kd [4]: 21 nM
- apparent Kd [3]: 15.5 nM

Sequence: CACCAGCGAGGAUAUACACGUGGUCUCCACUCCCGGUGGUAACAUGAGGAUCACCCAUGUAGAAGGCGCAACAU
- apparent Kd [1]: 42 nM
- apparent Kd [2]: 220 nM

Sequence: CACCGCGACAACGCGGUGUCACAUGAGGAUCACCCAUGUUCACAGGAUAUGCGAUAGCCAACGAAGCAGAAGGGUGAUUACUUA
- apparent Kd [4]: 41.1 nM
- apparent Kd [3]: 111 nM

Sequence: CACUCACAUGAGGAUCACCCAUGUCCUAGCAGGUCAGGAUAUAGCUCGGAUGCGUUGAGGCUAGAAGGGACAGGUU
- apparent Kd [4]: 116 nM
- apparent Kd [3]: 68.5 nM

Sequence: CAGAAGUCAGGAUAUCCUGCUCGUCACUUGCGUGAUGAGUAGGAGAAGGGACAUGAGGAUCACCCAUGUAAAGC
- apparent Kd [1]: 53.8 nM
- apparent Kd [2]: 65.2 nM

Sequence: CAGACCGGCGCAGGAUAUGUCGACAUGAGGAUCACCCAUGUAAGCCUUGUCUGGUCCGGUGUGUGACAGAAGGGUGUCGGCCAA
- apparent Kd [1]: 29.5 nM
- apparent Kd [2]: 21.9 nM

Sequence: CAGAGUAAAGGAUAUACAUGAGGAUCACCCAUGUUUAGACCGACGACACGUCCUAGUUGUAGAAGGUUAUUUUG
- apparent Kd [1]: 82.2 nM
- apparent Kd [2]: 68.7 nM

Sequence: CAGAGUUGGUAAGGAUAUCCCACAUUAUUCUGACCCGUGCAAGCUACAUGAGGAUCACCCAUGUGGGAGAAGGUGCGUUAAAGA
- apparent Kd [1]: 39 nM
- apparent Kd [2]: 35 nM

Sequence: CAGCAUAAGUAGAAGGCUAUAUAUUUAAUUAUAUAAGGAUAUACAUGAGGAUCACCCAUGUGUUCCAGCUGAAUAAUAAUAUAU
- apparent Kd [1]: 5.49 nM
- apparent Kd [2]: 5.82 nM

Sequence: CAGCGAUAGCUGAAUGGUACAUGGGAGGAUAUGGGUUGACAUGAGGAUCACCCAUGUAAAUAAUACUAGAAGGCCCAUGUACCU
- apparent Kd [4]: 191 nM
- apparent Kd [3]: 9.38 nM

Sequence: CAGCGAUAGCUGAAUGGUACAUGGGAGGAUAUGGGUUGAUACAUGAGGAUCACCCAUGUUUAAUACUAGAAGGCCCAUGUACCU
- apparent Kd [4]: 316 nM
- apparent Kd [3]: 11 nM

Sequence: CAGCGGGCAGGAUAUGCACCUUGAGACAAAUGUCUGUCCGGACAUGAGGAUCACCCAUGUAGAAGGGCCACGGA
- apparent Kd [1]: 55.4 nM
- apparent Kd [2]: 44.5 nM

Sequence: CAGGACCUUGAGGAUAUGUGACGAUUAUCGUUCAUAGAAGGUAAGACAUGAGGAUCACCCAUGUCCUGGCAUAA
- apparent Kd [1]: 15.1 nM
- apparent Kd [2]: 15.1 nM

Sequence: CAGGAUAGAGGAUAUACAUAGAUACAGAUUCAUAUAAUCCUACAUGAGGAUCACCCAUGUAGAAGGCUAUCCUG
- apparent Kd [1]: 15 nM
- apparent Kd [2]: 46.4 nM

Sequence: CAGGAUAGAGGAUAUACGUAGAUACAGAUUCAUGUAAUCCUACAUGAGGAUCACCCAUGUAGAAGGCUAUCCUG
- apparent Kd [1]: 18 nM
- apparent Kd [2]: 113 nM

Sequence: CAGGAUCAAGGAUAUCAUCGACGGAACAUGAGGAUCACCCAUGUGAUUGUGCUCUCCUUGUGAGAAGGUGGCGAAU
- apparent Kd [1]: 38.5 nM
- apparent Kd [2]: 36.7 nM

Sequence: CAGGUAGACUGAGGAUAUACAAAGACCUAGUUUAUCUAGGUCAACAUCACAUGAGGAUCACCCAUGUAGAAGGCAGUCUGCCUG
- apparent Kd [1]: 15.4 nM
- apparent Kd [2]: 24.7 nM

Sequence: CAGGUAGACUGAGGAUAUACAAUAAAGACCUAGUCUAUCUAGGUCAUCACAUGAGGAUCACCCAUGUAGAAGGCAGUCUGCCUG
- apparent Kd [1]: 18.5 nM
- apparent Kd [2]: 38.2 nM

Sequence: CAGGUAGACUGAGGAUAUACACUAAACAGCUAGUCUAUCUAGCUGCUCACAUGAGGAUCACCCAUGUAGAAGGCAGUCUGCCUG
- apparent Kd [1]: 17.2 nM
- apparent Kd [2]: 39.3 nM

Sequence: CAGGUAGACUGAGGAUAUACACUAAACAGCUAGUCUAUCUAGCUGGUCACAUGAGGAUCACCCAUGUAGAAGGCAGUCUGCCUG
- apparent Kd [1]: 17.8 nM
- apparent Kd [2]: 35.9 nM

Sequence: CAGGUAGACUGAGGAUAUACAUCUCUGGGCAAACCAGAGUAAAAUUCGACAUGAGGAUCACCCAUGUAGAAGGCAGUCUGCCUG
- apparent Kd [1]: 17 nM
- apparent Kd [2]: 24.1 nM

Sequence: CAGUACUGAGGAUAUACAUGAGGAUCACCCAUGUGCUUUAGCUAGGAUACUAGCACUAGUAGAAGGCAGUACUG
- apparent Kd [1]: 13.9 nM
- apparent Kd [2]: 23.6 nM

Sequence: CAGUACUGAGGAUAUACAUGAGGAUCACCCAUGUGUUCCAGCUAGGAAACUAGCACUUGUAGAAGGCAGUACUG
- apparent Kd [1]: 24.6 nM
- apparent Kd [2]: 267 nM

Sequence: CAGUACUGAGGAUAUACAUGAGGAUCACCCAUGUUUUCCAGCUAGGAUACUAGCAAAUGUAGAAGGCAGUACUG
- apparent Kd [1]: 25.1 nM
- apparent Kd [2]: 249 nM

Sequence: CAGUAGAUCCGAGGAUAUACAAUCCGGAAACGGUACAUGAGGAUCACCCAUGUAGAAGGCGGAUCUACAGGUACUAAAGUACCA
- apparent Kd [1]: 5.77 nM
- apparent Kd [2]: 7.65 nM

Sequence: CAUACACAUGAGGAUCACCCAUGUGAGGAUAUGAAUACGUUGUCCGUAGGCGACGUGAUCAGAAGGCGCUUGGU
- apparent Kd [1]: 45.4 nM
- apparent Kd [2]: 61.8 nM

Sequence: CAUACACAUGAGGAUCACCCAUGUGAGGAUAUGCGUACGUUGUCCGUAGGCGACGUGCGCAGAAGGCGCUUGGU
- apparent Kd [1]: 57.1 nM
- apparent Kd [2]: 68.6 nM

Sequence: CAUCAGGUACGAGGAUAUCCGCGAUCUCUUCGAGGAGAAGGCGUACAUGAGGAUCACCCAUGUGGGCGAGGCAGACGAAGUCUG
- apparent Kd [1]: 96.3 nM
- apparent Kd [2]: 60.9 nM

Sequence: CAUGAGGUAGGAUAUACGAUAAUAUAGGGUAGAUAUAUAACACAUGAGGAUCACCCAUGUAGAAGGACCAGUAG
- apparent Kd [1]: 31.2 nM
- apparent Kd [2]: 57.2 nM

Sequence: CAUGCACAUGAGGAUCACCCAUGUCAGGAUAUCUAUCAUAGCAUCGAAAGAUGCGGGUAGAGAAGGGACAACCC
- apparent Kd [1]: 16.2 nM
- apparent Kd [2]: 16.4 nM

Sequence: CAUGGAACAUAGGAUAUCUCGCGGCUAGGCUGCAGAGAAGGAUGUACAUGAGGAUCACCCAUGUAUGAUCCAAU
- apparent Kd [1]: 18.9 nM
- apparent Kd [2]: 28.2 nM

Sequence: CAUGUCCUCACAGGAUAUGCAAUGUAUUUCAUUGCAGAAGGGUGAACACAUGAGGAUCACCCAUGUGGACAUGAUAUAUUUAAU
- apparent Kd [4]: 521 nM
- apparent Kd [3]: 69.5 nM

Sequence: CAUGUCCUCACAGGAUAUGCACCACUUUGUGGUGCAGAAGGGUGGUUACAUGAGGAUCACCCAUGUGGACAUGAUAUAUUUAAU
- apparent Kd [4]: 93.7 nM
- apparent Kd [3]: 1150 nM

Sequence: CAUUAAUUCAUUAUAGUUAUUAUACAGGAUAUGUUACAUGAGGAUCACCCAUGUUAUCAUGGUAAACAGAAGGGUAUAUAAAGU
- apparent Kd [1]: 33.5 nM
- apparent Kd [2]: 57.5 nM

Sequence: CAUUCGUGUCUAGGAUAUGAGUGACAAGCGCGAGAUUUUCUCGCCGCUAGCUCAGAAGGAGACAUGAGGAUCACCCAUGUAAGG
- apparent Kd [1]: 60.1 nM
- apparent Kd [2]: 11.8 nM

Sequence: CAUUUACAUGAGGAUCACCCAUGUGAGGAUAUGGAAUGGUUCAUUGUCUGACCUCCUUCUAGAAGGCACAUCUC
- apparent Kd [1]: 29.6 nM
- apparent Kd [2]: 30.5 nM

Sequence: CAUUUUGCCGAGGAUAUGGAGGAUGACACUCUACCAGAAGGUGGCACAUGAGGAUCACCCAUGUGGAGUUCGCG
- apparent Kd [1]: 79.3 nM
- apparent Kd [2]: 92.7 nM

Sequence: CCAAAAGCUACAGGAUAUCCGACUCGGUUGUCAGGAGAAGGGUGGCAAGACAUGAGGAUCACCCAUGUAGGGUCAUCCUUGAAA
- apparent Kd [1]: 9.9 nM
- apparent Kd [2]: 22.1 nM

Sequence: CCAACCGGCACCGGUUGAACAUGAGGAUCACCCAUGUACUCCAGAAGGCCGCCCAAGAACGGAGUGGAGGAUAUGGAGGUUCUC
- apparent Kd [4]: 15.5 nM
- apparent Kd [3]: 12 nM

Sequence: CCACGGUAUGUAGGAUAUGCAUAGCAUUGCUAUGCAGAAGGACAUGAGGAUCACCCAUGUAUGUAUUCCAUACUAAUCCCGUGC
- apparent Kd [1]: 6.42 nM
- apparent Kd [2]: 6.37 nM

Sequence: CCAGCCCGUGCAGGAUAUACAUGAGGAUCACCCAUGUAGGAGAAUCCGCCGGUAGAAGGGUACGGACGGGCGUCUGACGCUUGU
- apparent Kd [1]: 5.87 nM
- apparent Kd [2]: 6.33 nM

Sequence: CCAGCGUAUGUGAGGAUAUGCUGGUCCUUGGAUCAGCAGAAGGCACAUGAGGAUCACCCAUGUGAUGACGUUGG
- apparent Kd [1]: 50.9 nM
- apparent Kd [2]: 287 nM

Sequence: CCAGGCUUCGAGAAGGACAUGAGGAUCACCCAUGUGCGUGUGAAGCAGCCGUGAGGCUGCAUCAUGUAGGAUAUCGGAGUCUGU
- apparent Kd [1]: 72.2 nM
- apparent Kd [2]: 391 nM

Sequence: CCAUCAGCGAACGAUACGGUUGGACAUGAGGAUCACCCAUGUAGAAGGACAGGAGAAUAACGGCUGUAGGAUAUACAUUUAGUG
- apparent Kd [1]: 40.7 nM
- apparent Kd [2]: 33.9 nM

Sequence: CCAUCGAGUGUGAGGAUAUGCUGGUCCUUGGAUCAGCAGAAGGCACAUGAGGAUCACCCAUGUGAAUACGGUGG
- apparent Kd [1]: 29.9 nM
- apparent Kd [2]: 199 nM

Sequence: CCAUCGUGUGUGAGGAUAUGCUGGACCUUGGUUCAGCAGAAGGCACAUGAGGAUCACCCAUGUGAAUACGGUGG
- apparent Kd [1]: 18.9 nM
- apparent Kd [2]: 32.3 nM

Sequence: CCAUCGUGUGUGAGGAUAUGCUGGUCCUUGGAUCAGCAGAAGGCACAUGAGGAUCACCCAUGUGAAUACGAUGG
- apparent Kd [1]: 16.3 nM
- apparent Kd [2]: 29.5 nM

Sequence: CCAUGGAGUGUGAGGAUAUGCUGGUCCUUGGAUCAGCAGAAGGCACAUGAGGAUCACCCAUGUGAAUACCGUGG
- apparent Kd [1]: 36.2 nM
- apparent Kd [2]: 196 nM
